# Assay results reported in paper PMC3566574 (Organic & biomolecular chemistry, 2012).
# Columns and labels:
# AbaR [1] = test: AbaR agonism reporter gene assay; format: cell-based, Acinetobacter baumannii; settings: 100 μM, normalized to OH-dDHL at 100 μM (100%); triplicate, error ±10%
# Method in brief: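 Overnight A. baumannii abaI::lacZ culture diluted 1:100 in LB (pH 7.0), added to test compound from DMSO stock (final 100 or 10 μM), incubated statically at 37 °C for 18–24 h. OD600 read; aliquot lysed with Z buffer, CHCl3 and 0.1% SDS; ONPG 20 min at […], stopped with 1 M Na2CO3; A420/A550 converted to Miller units. Triplicate; scaled to 100 μM OH-dDHL (100%).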
# AbaR [2] = test: AbaR antagonism reporter gene assay; format: cell-based, Acinetobacter baumannii; settings: 100 μM against OH-dDHL at 700 nM; triplicate, error ±10%
# LasR [3] = target: T1, LasR (Pseudomonas aeruginosa, UniProt P25084); test: LasR agonism reporter gene assay; format: cell-based; settings: 100 μM, normalized to OdDHL at 100 μM (100%); triplicate, error ≤10%
# T1 sequence (P25084 whole entry): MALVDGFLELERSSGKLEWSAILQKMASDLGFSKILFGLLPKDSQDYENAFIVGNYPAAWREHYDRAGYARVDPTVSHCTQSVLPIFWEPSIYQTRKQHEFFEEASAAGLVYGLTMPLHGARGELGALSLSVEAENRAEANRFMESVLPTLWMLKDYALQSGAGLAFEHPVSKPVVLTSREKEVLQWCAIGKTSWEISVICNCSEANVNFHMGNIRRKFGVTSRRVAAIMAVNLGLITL
# LasR [4] = target: T1, LasR; test: LasR antagonism reporter gene assay; format: cell-based; settings: 100 μM against OdDHL at 10 nM; triplicate, error ≤10%
structure (smiles),measurement,setting,value
CCCc1cn(CC(=O)NC2CCOC2=O)nn1 (stereo not shown) [I-A],Activation [%] AbaR,AbaR [1],0%
same,Inhibition [%] AbaR,AbaR [2],47%
same,Activation [%] LasR,LasR [3],0%
same,Inhibition [%] LasR,LasR [4],55%
